The values below come from ChEMBL document CHEMBL3758117, “Discovery of indeno[1,2-b]quinoxaline derivatives as potential anticancer agents” (Eur J Med Chem, 2016).

Calls of active or inactive are those of the source. The rule behind the calls is not given here.

The nature of assay [1]: Antiproliferative activity against human H1299 cells after 72 hrs by XTT assay. Type of assay: functional, cell-based. Particulars: NCI-H1299, 72 h. The method, boiled down: (§1)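 Cells kept as monolayers in DMEM with 10% FBS, penicillin, streptomycin and amphotericin at 37°C, 5% CO2. Seeded at 5 x 10³ cells/well and exposed to compound for 72 h in medium with 10% FBS. XTT plus electron-coupling reagent added, 4 h at 37°C, absorbance read at 492 nm. Percent of control growth uses mean absorbance (n = 3). The 50% value is taken from the linear portion of the curve.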
(Formazan colour is commonly taken as a measure of viable cells.)

Assay [2] relates to MDA-MB-231. Put plainly: Antiproliferative activity against human MDA-MB-231 cells after 72 hrs by XTT assay. The note with it: MDA-MB-231, 72 h. Type of assay: functional, cell-based. The gist of the method:
as §1

Assay [3] is described as follows: Antiproliferative activity against human HuH7 cells after 72 hrs by XTT assay. Type of assay: functional, cell-based. The note with it: Huh-7, 72 h. The gist of the method: as §1
Assay [4] concerns the target DNA topoisomerase 2-alpha (Homo sapiens) (UniProt P11388). Put plainly: Inhibition of human DNA topoisomerase 2-mediated relaxation of supercoiled pBR322 DNA at 100 uM after 30 mins by ethidium bromide staining based agarose gel electrophoresis. The gist of the method:
(§2)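 Human topo I or topo II (2 units) was reacted with 0.2 μg supercoiled pBR322 in 20 μl Tris-HCl pH 7.5 containing KCl, DTT, EDTA, MgCl2 and BSA, with DMSO held at 0.5%, for 30 min at 37°C. The reaction was stopped with SDS. Samples were run on 1% agarose in Tris-acetate/EDTA at 1.5 V/cm for 2-3 h and stained with ethidium bromide. Relaxation was quantified by densitometry of the supercoiled band area.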

The target of assay [5] is T1, DNA topoisomerase 1 (Homo sapiens) (UniProt P11387).
T1 sequence (whole entry): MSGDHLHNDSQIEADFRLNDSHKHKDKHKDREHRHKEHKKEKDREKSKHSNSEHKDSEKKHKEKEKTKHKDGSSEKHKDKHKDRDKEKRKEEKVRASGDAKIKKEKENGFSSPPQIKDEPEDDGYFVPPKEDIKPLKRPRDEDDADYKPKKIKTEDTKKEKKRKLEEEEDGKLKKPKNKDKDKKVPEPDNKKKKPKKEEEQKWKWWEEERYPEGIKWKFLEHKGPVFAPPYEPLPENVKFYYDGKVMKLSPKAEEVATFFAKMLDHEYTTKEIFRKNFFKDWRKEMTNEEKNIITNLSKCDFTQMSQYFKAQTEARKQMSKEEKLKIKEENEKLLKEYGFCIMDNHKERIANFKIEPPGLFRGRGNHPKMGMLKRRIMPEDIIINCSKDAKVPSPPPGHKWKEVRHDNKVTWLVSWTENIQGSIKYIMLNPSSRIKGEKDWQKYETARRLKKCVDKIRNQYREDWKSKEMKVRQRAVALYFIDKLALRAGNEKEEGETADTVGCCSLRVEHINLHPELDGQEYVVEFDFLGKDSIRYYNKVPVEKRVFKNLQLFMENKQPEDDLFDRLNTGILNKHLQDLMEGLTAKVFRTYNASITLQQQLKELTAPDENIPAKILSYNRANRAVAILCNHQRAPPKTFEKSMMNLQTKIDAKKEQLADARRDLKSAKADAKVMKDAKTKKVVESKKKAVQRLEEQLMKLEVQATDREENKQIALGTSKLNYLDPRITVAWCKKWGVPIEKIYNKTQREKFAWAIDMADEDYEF
In words: Inhibition of human DNA topoisomerase 1-mediated relaxation of supercoiled pBR322 DNA at 100 uM after 30 mins by ethidium bromide staining based agarose gel electrophoresis. The method, boiled down: as §2

The test system of assay [6] is Huh-7. Put plainly: Selectivity index, ratio of IC50 for human MRC5 cells to IC50 for human HuH7 cells. The format is functional.
Assay [7] in a line: Antiproliferative activity against human PC3 cells after 72 hrs by XTT assay. The format is functional, cell-based. The note with it: PC-3, 72 h. The gist of the method:
as §1

The subject of assay [8] is MRC5. In words: Selectivity index, ratio of IC50 for human MRC5 cells to IC50 for human PC3 cells. Type of assay: functional.
For assay [9], the system named is MRC5. Put plainly: Antiproliferative activity against human MRC5 cells after 72 hrs by XTT assay. The note with it: MRC5, 72 h. The format is cell-based. The method, boiled down: as §1
In assay [10] the target is T1, DNA topoisomerase 1 (Homo sapiens). Put plainly: Inhibition of human DNA topoisomerase 1-mediated relaxation of supercoiled pBR322 DNA at 10 uM after 30 mins by ethidium bromide staining based agarose gel electrophoresis. The method, boiled down: as §2
For assay [11], the target named is DNA topoisomerase 2-alpha (Homo sapiens) (UniProt P11388). Put plainly: Inhibition of human DNA topoisomerase 2-mediated relaxation of supercoiled pBR322 DNA at 10 uM after 30 mins by ethidium bromide staining based agarose gel electrophoresis. The gist of the method: as §2
Sequence of DNA topoisomerase 2-alpha (Homo sapiens) (P11388 whole entry): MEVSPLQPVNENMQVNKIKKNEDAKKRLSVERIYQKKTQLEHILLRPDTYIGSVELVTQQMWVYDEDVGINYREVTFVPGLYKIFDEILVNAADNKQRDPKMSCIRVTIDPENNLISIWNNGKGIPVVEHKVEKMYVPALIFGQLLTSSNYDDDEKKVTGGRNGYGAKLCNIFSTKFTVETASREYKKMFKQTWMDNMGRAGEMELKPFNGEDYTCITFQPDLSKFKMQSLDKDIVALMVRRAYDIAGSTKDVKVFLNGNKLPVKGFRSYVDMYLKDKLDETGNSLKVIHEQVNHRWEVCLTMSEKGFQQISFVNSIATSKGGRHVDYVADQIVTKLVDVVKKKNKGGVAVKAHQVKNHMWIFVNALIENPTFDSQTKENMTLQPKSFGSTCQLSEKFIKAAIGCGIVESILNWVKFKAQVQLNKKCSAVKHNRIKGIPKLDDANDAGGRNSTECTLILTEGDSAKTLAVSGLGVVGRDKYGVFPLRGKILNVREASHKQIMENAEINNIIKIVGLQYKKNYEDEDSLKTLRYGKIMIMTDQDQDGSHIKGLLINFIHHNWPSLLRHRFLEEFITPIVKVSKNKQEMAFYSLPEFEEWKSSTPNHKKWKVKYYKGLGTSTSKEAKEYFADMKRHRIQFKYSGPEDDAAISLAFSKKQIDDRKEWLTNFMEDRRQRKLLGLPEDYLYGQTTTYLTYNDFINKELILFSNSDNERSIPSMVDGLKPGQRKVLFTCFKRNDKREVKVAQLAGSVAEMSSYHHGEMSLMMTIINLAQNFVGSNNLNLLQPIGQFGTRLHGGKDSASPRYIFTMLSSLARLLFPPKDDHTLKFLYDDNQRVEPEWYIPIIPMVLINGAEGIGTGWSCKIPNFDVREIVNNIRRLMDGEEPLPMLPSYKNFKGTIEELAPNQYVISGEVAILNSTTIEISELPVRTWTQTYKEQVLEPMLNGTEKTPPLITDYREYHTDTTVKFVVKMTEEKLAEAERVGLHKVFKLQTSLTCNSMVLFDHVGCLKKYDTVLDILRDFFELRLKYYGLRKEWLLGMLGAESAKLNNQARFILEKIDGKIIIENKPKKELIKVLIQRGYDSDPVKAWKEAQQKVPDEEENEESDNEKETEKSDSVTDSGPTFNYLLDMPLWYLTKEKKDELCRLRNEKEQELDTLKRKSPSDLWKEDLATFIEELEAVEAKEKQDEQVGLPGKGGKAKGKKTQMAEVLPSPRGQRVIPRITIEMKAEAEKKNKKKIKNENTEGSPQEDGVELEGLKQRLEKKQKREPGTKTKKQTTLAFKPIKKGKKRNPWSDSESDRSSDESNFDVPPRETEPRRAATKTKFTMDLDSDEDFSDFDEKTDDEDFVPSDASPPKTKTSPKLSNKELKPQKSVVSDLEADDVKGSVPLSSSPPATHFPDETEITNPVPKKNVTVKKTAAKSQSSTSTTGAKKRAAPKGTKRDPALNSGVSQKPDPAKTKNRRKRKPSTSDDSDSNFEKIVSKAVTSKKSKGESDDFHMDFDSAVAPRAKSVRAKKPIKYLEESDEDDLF
The subject of assay [12] is MRC5. In words: Selectivity index, ratio of IC50 for human MRC5 cells to IC50 for human MDA-MB-231 cells. Type of assay: functional.
The subject of assay [13] is Escherichia coli. Put plainly: Binding affinity to Escherichia coli negative supercoiled pBR322 DNA at 10 uM after 12 hrs by ethidium bromide staining based agarose gel electrophoresis. The gist of the method: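 Negatively supercoiled pBR322 (400 ng) in TE buffer pH 8.0 was incubated with compound at 10 μM for 12 h at room temperature. Loading buffer with sarkosyl was added. Samples were run on 1% agarose at 6 V/cm for 2.5 h in TAE pH 8.5, stained with ethidium bromide and photographed under UV.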

The nature of assay [14]: Selectivity index, ratio of IC50 for human MRC5 cells to IC50 for human H1299 cells. The format is functional.

As for `CN(C)CCCO/N=C1\c2ccccc2-c2nc3c(C(=O)NCCN(C)C)cccc3nc21.Cl`, the IC50 (usually the point on the concentration scale where inhibition reaches its midpoint) in [1] turned out to be 6.88 µM; in [2], 0.67 µM; in assay [3], 0.83 µM; in assay [7], 0.89 µM; in assay [9], 9 µM. In addition, in [4], the “inhibition call (active/not active)” value was “Active”. Moreover, the “topoisomerase 1 inhibition (active/inactive)” value in assay [5] was “Active”. The “Ratio IC50” value was 10.84 in assay [6], 10.11 in assay [8], 13.43 in assay [12] and 1.31 in [14]. Besides, the inhibition entry in assay [10] is “Active”. The “topoisomerase 2 inhibition (active/not active)” value in assay [11] is “Active”. Also, the result in assay [13] was Active.

Regarding `CN(C)CCCNC(=O)c1cccc2nc3c(nc12)-c1ccccc1C3=O`, the IC50 in [1] turned out to be 7.82 µM; in [2], 7.04 µM; in assay [3], 7.7 µM; in assay [7] it was 10.2 µM; in assay [9] it was 9.07 µM. Also, in [4], the “inhibition call (active/not active)” value is “Active”. Also, in [5], the “topoisomerase 1 inhibition (active/inactive)” value is “Active”. Besides, the “Ratio IC50” value in assay [6] is reported as 1.18; in assay [8], 0.89; in [12], 1.29; in [14], 1.16. The inhibition entry in assay [10] is “inactive”. The “topoisomerase 2 inhibition (active/not active)” value in assay [11] is “inactive”. For the same molecule, the result in assay [13] was inactive.

As to `CN(C)CCCO/N=C/c1cccc2nc3c(nc12)-c1ccccc1/C3=N\OCCCN(C)C.Cl`, the IC50 turned out to be 5.1 µM in [1]; 7.03 µM in [2]; 7.19 µM in assay [3]; 6.27 µM in assay [7]; 6.56 µM in assay [9]. Also, the “inhibition call (active/not active)” value in [4] is “Active”. Besides, the “topoisomerase 1 inhibition (active/inactive)” value in [5] was “Active”. Also, the “Ratio IC50” value in assay [6] worked out at 0.91; in assay [8], 1.05; in assay [12] it was 0.93; in assay [14], 1.29. Further, the inhibition entry in assay [10] is “Active”. The “topoisomerase 2 inhibition (active/not active)” value in [11] was “Active”. Besides, the result in assay [13] was inactive.

For `Cc1cccc2nc3c(nc12)-c1ccccc1/C3=N\OCCCN(C)C.Cl`, the IC50 in assay [1] was 7.26 µM; in [2], 6.84 µM; in assay [3] it was 5.88 µM; in assay [7], 7.01 µM; in [9], 7.86 µM. Also, the “inhibition call (active/not active)” value in assay [4] was “Active”. Besides, the “topoisomerase 1 inhibition (active/inactive)” value in assay [5] was “Active”. In addition, the “Ratio IC50” value in assay [6] is reported as 1.34; in [8] it was 1.12; in [12], 1.13; in assay [14], 1.08. The inhibition result in assay [10] was “Active”. Also, the “topoisomerase 2 inhibition (active/not active)” value in assay [11] was “inactive”. In [13], the result was inactive.

Take `CN(C)CCCO/N=C1\c2ccccc2-c2nc3c(CN4CCC(N5CCCCC5)CC4)cccc3nc21.Cl`: the IC50 in assay [1] turned out to be 5.14 µM; in [2], 0.99 µM; in assay [3], 0.82 µM; in assay [7] it was 6.12 µM; in assay [9] it was 3.49 µM. Besides, the “inhibition call (active/not active)” value in assay [4] was “Active”. Also, the “topoisomerase 1 inhibition (active/inactive)” value in [5] was “Active”. The “Ratio IC50” value in assay [6] is 4.26; in assay [8], 0.57; in assay [12] it was 3.53; in [14] it was 0.68. Further, the inhibition entry in assay [10] is “Active”. Also, in assay [11], the “topoisomerase 2 inhibition (active/not active)” value is “inactive”. The result in assay [13] was inactive.
